From ChEMBL document CHEMBL5653629, “Novel Class of Potent and Cellularly Active Inhibitors Devalidates MTH1 as Broad-Spectrum Cancer Target” (ACS Chem Biol, 2017)
In brackets after ≈: the same amount, converted by molar mass. Activity calls are given as the source filed them. The rule behind the calls is not given here.

How the values were obtained:
[1] = tested on: U2OS; assay: Upregulation of nuclear 8-oxo-dG level in human U2OS cells at 100 to 300 nM incubated for 72 hrs by high content analysis; type: functional, cell-based; details: dose 100-300 nM
How it was run: (§1)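 U2OS cells were immunostained for 8-oxo-dG and DNA, then imaged by high content analysis. Average nuclear 8-oxo-dG intensity and average nuclear count were measured together.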

[2] = tested on: U2OS; assay: Cytotoxicity against human U2OS cells assessed as reduction in cell viability by measuring nuclei count at 30 uM incubated for 72 hrs by high content analysis; type: functional, cell-based; how it was run: as §1
[3] = tested on: U2OS; assay: Upregulation of nuclear 8-oxo-dG level in human U2OS cells at 1 to 2 uM incubated for 72 hrs by high content analysis; type: functional, cell-based; details: dose 1-2 µM; how it was run: as §1
[4] = tested on: HeLa; assay: Upregulation of OGG1 mRNA level in human HeLa cells at 1 uM incubated for 6 days by qPCR analysis; type: functional, cell-based; details: time 6.0 day
[5] = tested on: NCI-H358; assay: Induction of DNA double strand breaks in human NCI-H358 cells assessed as increase in gamma-H2AX expression at 12.4 uM incubated for 72 hrs by high content analysis; type: functional, cell-based
How it was run: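 NCI-H358 cells were immunostained for γH2AX and DNA and analysed by high content imaging. The highest concentration tested was 12.4 µM, and EC50 was taken for DSB induction.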

[6] = Metabolic stability in Han Wistar rat hepatocytes using well-stirred liver model assessed as clearance at 1 uM measured for 2 to 90 mins by LC-MS/MS analysis; type: ADME, cell-based, Hepatocyte; details: time 2-90 min
[7] = tested on: U2OS; assay: Effect on nuclear 8-oxo-dG level in human U2OS cells at 10 to 30 uM incubated for 72 hrs in presence of LCS1 by high content analysis; type: functional, cell-based; details: dose 10-30 µM
[8] = tested on: NCI-H460; assay: Antitumor activity against human NCI-H460 cells xenografted in NMRI nude mouse assessed as reduction in tumor volume at 100 mg/kg, po measured for 10 days; details: time 10.0 day
[9] = tested on: CT26; assay: Antitumor activity against mouse CT26 cells xenografted in NMRI nude mouse assessed as reduction in tumor volume at 100 mg/kg, po measured for 12 days; type: functional, organism-based; details: time 12.0 day
[10] = Protein binding in mouse plasma assessed as free fraction; type: ADME, cell-free
[11] = Toxicity in NMRI nude mouse assessed as body weight loss upto 250 mg/kg, po qd for 7 days; type: organism-based; details: in vivo, 168 h, time 7 day
How it was run: (§2)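 Female NMRI nude mice received oral doses in PEG/water (80:20), escalated step-wise from 25 to 250 mg/kg over 7 days. Body weight, overt toxicity and mortality were monitored, and observation was extended a further 7 days to catch latent toxicity.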

[12] = Distribution coefficient, logD of compound at pH 7.5 by HPLC analysis; type: physicochemical; details: octanol/water
[13] = tested on: MCF7; assay: Inhibition of colony formation of human MCF7 cells at 0.1 to 10 uM measured after 15 days by soft agar assay; type: functional, cell-based; details: dose 0.1-10 µM, time 15.0 day
[14] = Cytotoxicity against HMEC cells assessed as cell growth inhibition incubated for 144 hrs by alamarblue staining based assay; type: toxicity; details: human
[15] = Aqueous solubility of compound in pH 6.5; type: physicochemical; details: buffer
[16] = tested on: HeLa; assay: Upregulation of OGG1 protein level in human HeLa cells at 1 uM by Western blot analysis; type: functional, cell-based
How it was run: (§3)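 HeLa cells were treated and probed by Western blot for MTH2, OGG1, MUTYH and MTH1. HSP90 served as loading control.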

[17] = Metabolic stability in human liver microsomes assessed as clearance at 1 uM measured for 2 to 60 mins by LC-MS/MS analysis; type: ADME, Microsome; details: time 2-60 min
[18] = tested on: HeLa; assay: Upregulation of MUTYH protein level in human HeLa cells at 1 uM by Western blot analysis; type: functional, cell-based; how it was run: as §3
[19] = tested on: U2OS; assay: Effect on nuclear 8-oxo-dG level in human U2OS cells at 10 to 30 uM incubated for 72 hrs by high content analysis; type: functional, cell-based; details: dose 10-30 µM; how it was run: as §1
[20] = Metabolic stability in Han Wistar rat hepatocytes using well-stirred liver model assessed as maximum bioavailability at 1 uM measured for 2 to 90 mins by LC-MS/MS analysis; type: ADME, Hepatocyte; details: time 2-90 min, route po, read-out: Fmax
[21] = Toxicity in NMRI nude mouse assessed as drug tolerability at 25 to 250 mg/kg, po qd for 7 days; type: organism-based; details: in vivo, 168 h, dose 25-250 mg/kg, time 7 day; how it was run: as §2
[22] = tested on: CT26; assay: Antitumor activity against mouse CT26 cells xenografted in NMRI nude mouse assessed as reduction in tumor weight at 100 mg/kg, po measured for 12 days; type: functional, organism-based; details: time 12.0 day
[23] = tested on: CT26; assay: Additive antitumor activity against mouse CT26 cells xenografted in NMRI nude mouse assessed as reduction in tumor growth at 100 mg/kg, po along with radiation treatment measured for 12 days; type: functional, organism-based; details: time 12.0 day
[24] = tested on: HeLa; assay: Upregulation of MUTYH mRNA level in human HeLa cells at 1 uM incubated for 6 days by qPCR analysis; type: functional, cell-based; details: time 6.0 day
[25] = Apparent permeability across apical to basolateral side in human Caco-2 cells at 2 uM incubated for 2 hrs by LC/MS/MS analysis; type: ADME, cell-based
[26] = Metabolic stability in human liver microsomes assessed as maximum bioavailability at 1 uM measured for 2 to 60 mins by LC-MS/MS analysis; type: ADME, Microsome; details: time 2-60 min, read-out: Fmax
[27] = tested on: NCI-H460; assay: Antitumor activity against human NCI-H460 cells xenografted in NMRI nude mouse assessed as reduction in tumor weight at 100 mg/kg, po measured for 10 days; details: time 10.0 day
[28] = tested on: NCI-H358; assay: Induction of DNA double strand breaks in human NCI-H358 cells assessed as increase in gamma-H2AX expression at 0.005 to 12 micromol/L incubated for 72 hrs by high content analysis; details: NCI-H358, 72 h
[29] = tested on: U2OS; assay: cells; details: Homo sapiens, 144 h
[30] = tested on: MCF7; assay: cells; details: Homo sapiens, MCF7, 144 h
[31] = tested on: NCI-H460; assay: cells; details: Homo sapiens, NCI-H460, 144 h
[32] = tested on: MDA-MB-231; assay: cells; details: Homo sapiens, MDA-MB-231, 144 h
[33] = tested on: SW480; assay: cells; details: Homo sapiens, SW480, 144 h
[34] = tested on: NCI-H358; assay: cells; details: Homo sapiens, NCI-H358, 144 h
[35] = tested on: A549; assay: cells; details: Homo sapiens, A549, 144 h
[36] = tested on: HeLa; assay: cells; details: Homo sapiens, 144 h
[37] = tested on: U2OS; assay: Upregulation of nuclear 8-oxo-dG level in human U2OS cells at 2 to 10 uM incubated for 72 hrs by high content analysis; type: functional, cell-based; details: dose 2-10 µM; how it was run: as §1

Structure (SMILES)	Activity [2]	Activity [4]	CLhep predicted at 1 µM [6]	fraction unbound [10]	logD [12]	GI50 at 144 h [14]	solubility [15]	Activity [16]	CLH [17]	Activity [18]	Fh at 1 µM [20]	Activity [24]	Papp A→B at 2 h, 2 µM [25]	Fh at 1 µM [26]	further results
CC[C@@H]1C(=O)N(C)c2cnc(Nc3ccc(C(=O)N[C@H]4CC[C@H](N5CCN(CC6CC6)CC5)CC4)cc3OC)nc2N1C(C)C	–	–	–	–	–	–	–	–	–	–	–	–	–	–	Activity [1]: Active
Cc1cccc(-n2ncc(Cl)c(Cl)c2=O)c1	Active	–	–	–	–	–	–	–	–	–	–	–	–	–	–
CC(C)(C)c1cnc(CSc2cnc(NC(=O)C3CCNCC3)s2)o1	–	–	–	–	–	–	–	–	–	–	–	–	–	–	Activity [3]: Active
CCNC(=O)c1cc2c(N3CCOC[C@@H]3C)ccnc2[nH]1	–	inactive	9 mL/min/kg	0.48	1.6	> 30 µM	288 µg/mL (≈ 999 µM)	inactive	4.83 mL/min/kg	inactive	87%	inactive	14.8 ×10⁻⁶ cm/s	78%	Activity [5]: inactive; Activity [7]: inactive; Activity [8]: inactive; Activity [9]: inactive; Activity [11]: < 10%; inhibition [13]: inactive; Activity [19]: inactive; Activity [21]: Non-Toxic; Activity [22]: inactive; Activity [23]: inactive; Activity [27]: inactive
Nc1nc(NC2CC2)cc(-c2cccc(Cl)c2Cl)n1	Active	inactive	32 mL/min/kg	0.04	2.5	3.2 µM	38 µg/mL (≈ 129 µM)	inactive	10.7 mL/min/kg	inactive	54%	inactive	30.7 ×10⁻⁶ cm/s	51%	EC50 [28]: 3.11 µM; GI50 [29]: 2.6 µM; GI50 [30]: 3.5 µM; GI50 [31]: 7.1 µM; GI50 [32]: 6.3 µM; GI50 [33]: 5.3 µM; GI50 [34]: 4.9 µM; GI50 [35]: 4 µM; GI50 [36]: 4.2 µM
Cc1cc(Nc2cc(N3CCN(C)CC3)nc(Sc3ccc(NC(=O)C4CC4)cc3)n2)n[nH]1	–	–	–	–	–	–	–	–	–	–	–	–	–	–	Activity [37]: Active
